Reference: PMC5538152 (Pharmacognosy Magazine, 2017)

Experiments:
caspase 8 and caspase 9 = conditions: cited from earlier work
[1] = test system: CCD-18Co normal human colon fibroblast cell line; experiment: In vitro cytotoxicity assay; type: cell-based; conditions: 72 h
[2] = test system: DLD-1 colon carcinoma cell line; conditions: read-out: IC50 against DLD-1; cited from earlier work
HT29 cells [3] = experiment: Nuclear morphology by Hoechst 33342/propidium iodide staining; type: cell-based, human; conditions: 8 μM, 48 h
In short: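 Overnight cultures (1 × 10^5 cells/ml) were given test compound at 8, 14 or 28 μM or 0.5% DMSO for 48 h at 37°C, 5% CO2. Cells were harvested, washed in cold PBS and incubated with Hoechst 33342 (10 μg/ml) for 7 min at 37°C. PI (2.5 μg/ml) was then added for 15 min in the dark at room temperature. Cells were dried on slides and nuclei examined by fluorescence microscopy at ×630.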

HT29 cells [4] = experiment: Cell morphology by phase contrast microscopy; type: cell-based, human; conditions: 8, 14, 28 μM; dose- and time-dependent
caspase 8 in HT29 cells = experiment: Active caspase 8 by flow cytometry; type: cell-based, human; conditions: 72 h of treatment
In short: (§1)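 HT29 cells were seeded at 1 × 10^5 cells/ml overnight, then exposed to test compound at 8, 14 or 28 μM for 72 h (37°C, 5% CO2), with untreated cells in 0.5% DMSO as control. Harvested, PBS-washed cells were labelled 45 min at 37°C with FITC-IETD-FMK (caspase 8) or FITC-LEHD-FMK (caspase 9), then washed and read by flow cytometry in FL1. Means ± SD, ≥3 independent experiments.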

HT29 cells [5] = experiment: Cell cycle analysis; type: cell-based, human; conditions: 72 h; for Percentage of cells in G2-M phase (Dip G2): untreated 7.70%; for Percentage of cells in G0-G1 phase (Dip G1): untreated 65.54%
caspase 9 in HT29 cells = experiment: Active caspase 9 by flow cytometry; type: cell-based, human; conditions: 72 h of treatment
In short: as §1

[6] = test system: HeLa cervical carcinoma cell line; conditions: read-out: IC50 against HeLa; cited from earlier work

Row | Structure (SMILES) | Caspase activation (caspase 8 and caspase 9) | Toxicity to normal colon cells (words) ([1]; listed as Rutamarin) | Toxicity to normal colon cells (words) ([1]; listed as rutamarin) | IC50 ([1]; Homo sapiens, CCD-18Co, read-out: IC50 (μM), CCD-18Co, 72 h of incubation, SRB) [µM] | IC50 [2] [µM] | Nuclear morphology (HT29 cells [3]) | Cellular morphological changes (HT29 cells [4]) | Caspase 8 activation relative to untreated cells (caspase 8 in HT29 cells) [fold] | Percentage of cells in G2-M phase (Dip G2) (HT29 cells [5]; 8 μM) [%] | Percentage of cells in G0-G1 phase (Dip G1) (HT29 cells [5]; 8 μM) [%] | Percentage of cells in G2-M phase (Dip G2) (HT29 cells [5]; 14 μM) [%] | Percentage of cells in G0-G1 phase (Dip G1) (HT29 cells [5]; 14 μM) [%] | Percentage of cells in G2-M phase (Dip G2) (HT29 cells [5]; 28 μM) [%] | Percentage of cells in G0-G1 phase (Dip G1) (HT29 cells [5]; 28 μM) [%] | Caspase 9 activation relative to untreated cells (caspase 9 in HT29 cells) [fold] | IC50 [6] [µM]
1 | CCCC(=O)c1c(O)c(C/C=C(\C)CCC=C(C)C)c(O)c2c([C@@H](O)CC)cc(=O)oc12 [kayeassamin A] | activate caspase 8 more than caspase 9 |  |  |  |  |  |  |  |  |  |  |  |  |  |  | 
2 | C=CC(C)(C)c1cc2cc3c(cc2oc1=O)OC(C(C)(C)OC(C)=O)C3 (stereo not shown) [Rutamarin (8), rutamarin] |  | not toxic to CCD-18Co cells | exerted no damage against the normal cells | ≥ 100 | 37.5 | chromatin condensation | apoptotic bodies, cell shrinkage, detachment, and rounding were observed | 15 | 12.05 | 75.26 | 12.60 | 76.20 | 15.24 | 76.58 | 4 | 50.7
